According to ChEMBL document CHEMBL1833835, “Synthesis and evaluation of the anti parasitic activity of aromatic nitro compounds” (Eur J Med Chem, 2011):

Tests used:
Trypanosoma cruzi [1] = assay: Trypanocidal activity against intracellular amastigote form of Trypanosoma cruzi Tulahuen expressing beta-galactosidase infected in mouse L929 cells after 7 days by microplate reader analysis; type: functional, organism-based; details: L929, 168 h
PBMC = assay: Inhibition of cell proliferation of phytohemagglutinin-induced human PBMC; type: cell-based
[2] = Selectivity index, ratio of IC50 for human PBMC to IC50 for Leishmania amazonensis IFLA/BR/67/PH8
How it was run: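 Ratio of PBMC proliferation IC50 (PHA-stimulated, MTT, 48 h) to promastigote IC50 (MTT, 48 h).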

Leishmania amazonensis = assay: Antiparasitic activity against promastigote form of Leishmania amazonensis IFLA/BR/67/PH8 after 48 hrs by MTT assay; type: functional, organism-based; details: IFLA/BR/67/PH8, 48 h
How it was run: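 Promastigotes kept at 23 °C in Schneider's medium with 20% heat-inactivated FCS, pH 7.2; plated at 1 × 10⁷/well. Screening at 100 µM in triplicate, then six-point dilutions in duplicate for compounds exceeding 50% inhibition. After 48 h, MTT added for 4 h, stopped with isopropanol/SDS, OD 570 nm read; IC50 from curve; three independent experiments.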

Trypanosoma cruzi [3] = assay: Trypanocidal activity against intracellular trypomastigote form of Trypanosoma cruzi Tulahuen expressing beta-galactosidase infected in mouse L929 cells after 7 days by microplate reader analysis; type: functional, organism-based; details: L929, 168 h

Row | Compound | IC50 (Trypanosoma cruzi [1]) | IC50 (PBMC) | Ratio IC50 [2] | IC50 (Leishmania amazonensis) | IC50 (Trypanosoma cruzi [3])
1 | O=C(NCCCl)c1ccc(CCl)c([N+](=O)[O-])c1 | > 1000 µM | 1100 µM | 21.7 | 50.6 µM | 
2 | COC(=O)c1ccc(CBr)c([N+](=O)[O-])c1 | > 1000 µM | 44.1 µM | 1.1 | 39.3 µM | > 500 µM
3 | O=C(NCCO)c1ccc(CBr)c([N+](=O)[O-])c1 | > 1000 µM | 53.9 µM | 2.3 | 23.1 µM | 
4 | O=C(NCCO)c1ccc(CCl)c([N+](=O)[O-])c1 | > 1000 µM | 960 µM | 16.1 | 59.5 µM | 
5 | O=C(O)c1ccc(CO)c([N+](=O)[O-])c1 | > 1000 µM |  |  | > 100 µM | 
6 | O=C(Cn1ccnc1[N+](=O)[O-])NCc1ccccc1 [BENZNIDAZOLE] | 3.8 µM |  |  |  | 
7 | O=C(NCCO)c1ccc(CCl)cc1 | > 1000 µM | 330 µM | <3.3 | > 100 µM | 
8 | O=C(O)c1ccc(CBr)c([N+](=O)[O-])c1 | > 1000 µM | 344 µM | <3.4 | > 100 µM | > 500 µM
9 | O=C(O)c1ccc(CBr)cc1 | > 1000 µM | 88.8 µM | <0.9 | > 100 µM | > 500 µM
